Measurements from ChEMBL document CHEMBL2057126, “Discovery of new inhibitors of Cdc25B dual specificity phosphatases by structure-based virtual screening” (J Med Chem, 2012).
Calls of active or inactive are those of the source. No cut-off for these calls is given here.

Legend:
[1] = test system: MCF7; test: Cell cycle arrest in human MCF7 cells assessed as accumulation at G1 phase at 400 uM after 48 hrs by propidium iodide staining-based flow cytometry (reference value: 64.5 +/- 0.02%); format: functional
[2] = test system: MCF7; test: Cell cycle arrest in human MCF7 cells assessed as accumulation at S phase at 400 uM after 24 hrs by propidium iodide staining-based flow cytometry (reference value: 9.35%); format: functional
[3] = molecular target: T1, M-phase inducer phosphatase 3 (Homo sapiens) (UniProt P30307); test: (§1) Inhibition of recombinant phosphatase activity of Cdc25C catalytic domain expressed in Escherichia coli BL21(DE3) using OMFP as substrate at 100 uM after 15 mins by fluorimetric assay
T1 sequence (whole entry): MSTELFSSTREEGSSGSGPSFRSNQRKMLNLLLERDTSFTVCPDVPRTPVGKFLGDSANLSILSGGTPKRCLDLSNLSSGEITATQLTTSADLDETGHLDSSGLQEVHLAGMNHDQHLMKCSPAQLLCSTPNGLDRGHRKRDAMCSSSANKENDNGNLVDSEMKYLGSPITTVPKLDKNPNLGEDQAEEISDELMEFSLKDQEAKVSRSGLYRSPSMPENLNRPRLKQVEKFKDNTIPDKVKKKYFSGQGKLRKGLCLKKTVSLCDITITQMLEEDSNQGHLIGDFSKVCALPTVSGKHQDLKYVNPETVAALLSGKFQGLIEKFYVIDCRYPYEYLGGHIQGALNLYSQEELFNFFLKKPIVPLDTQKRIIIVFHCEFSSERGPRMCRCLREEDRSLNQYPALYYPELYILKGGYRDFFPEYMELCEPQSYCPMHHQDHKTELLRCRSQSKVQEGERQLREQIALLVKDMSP

[4] = molecular target: T2, M-phase inducer phosphatase 1 (Homo sapiens, UniProt P30304); test: Inhibition of recombinant phosphatase activity of Cdc25A catalytic domain expressed in Escherichia coli BL21(DE3) using OMFP as substrate by spectrofluorimetric analysis
T2 sequence (P30304 whole entry): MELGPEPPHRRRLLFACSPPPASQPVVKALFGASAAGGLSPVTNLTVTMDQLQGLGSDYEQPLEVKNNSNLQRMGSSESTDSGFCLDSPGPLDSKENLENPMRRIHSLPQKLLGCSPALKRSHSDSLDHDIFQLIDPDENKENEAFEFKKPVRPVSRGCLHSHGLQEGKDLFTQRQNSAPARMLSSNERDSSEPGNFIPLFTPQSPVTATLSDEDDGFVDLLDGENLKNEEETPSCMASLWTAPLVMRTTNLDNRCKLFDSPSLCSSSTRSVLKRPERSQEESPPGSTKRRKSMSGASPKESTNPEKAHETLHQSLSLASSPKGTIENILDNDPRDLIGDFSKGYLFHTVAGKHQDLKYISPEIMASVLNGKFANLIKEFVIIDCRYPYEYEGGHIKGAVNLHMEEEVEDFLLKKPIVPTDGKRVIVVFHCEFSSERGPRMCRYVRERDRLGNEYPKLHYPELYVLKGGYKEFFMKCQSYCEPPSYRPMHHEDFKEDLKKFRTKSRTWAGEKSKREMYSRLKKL
Summary of the method: (§2)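 Purified recombinant Cdc25A catalytic domain; phosphatase activity measured as OMFP hydrolysis versus inhibitor concentration to derive IC50, with Ki calculated from kinetic measurements. Results are averages ± SD of three determinations.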

[5] = test system: K562; test: Growth inhibition against human K562 cells expressing Cdc25A-C assessed as cell viability at 400 uM after 72 hrs by MTS assay; format: functional, cell-based
Summary of the method: (§3)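 MCF-7 breast, PC-3 prostate and K562 leukaemia cells treated 72 h with inhibitor or DMSO vehicle control, then cell viability measured. Values are mean ± SD of three experiments; significance by Student's t test, p ≤ 0.05.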

[6] = test system: MCF7; test: Cell cycle arrest in human MCF7 cells assessed as accumulation at G1 phase at 400 uM after 24 hrs by propidium iodide staining-based flow cytometry (reference value: 81.3 +/- 0.01%); format: functional
[7] = test system: MCF7; test: Cell cycle arrest in human MCF7 cells assessed as accumulation at S phase at 400 uM after 48 hrs by propidium iodide staining-based flow cytometry (reference value: 14.5 +/- 0.01%); format: functional
[8] = molecular target: T3, M-phase inducer phosphatase 1 (Homo sapiens) (UniProt P30304); test: (§4) Inhibition of recombinant phosphatase activity of Cdc25A catalytic domain expressed in Escherichia coli BL21(DE3) using OMFP as substrate at 100 uM after 15 mins by fluorimetric assay
T3 sequence (whole entry): T2 sequence (P30304 whole entry)

[9] = molecular target: T2, M-phase inducer phosphatase 1; test: Inhibition of recombinant phosphatase activity of Cdc25A catalytic domain expressed in Escherichia coli BL21(DE3) using OMFP as substrate by Lineweaver-Burk plot analysis; summary of the method: as §2
[10] = molecular target: T4, M-phase inducer phosphatase 2 (Homo sapiens) (UniProt P30305); test: Inhibition of Cdc25B in human K562 cells assessed as increase in Cdk1 phosphorylation at 400 uM after 24 hrs by Western blot analysis; format: cell-based
T4 sequence (whole entry): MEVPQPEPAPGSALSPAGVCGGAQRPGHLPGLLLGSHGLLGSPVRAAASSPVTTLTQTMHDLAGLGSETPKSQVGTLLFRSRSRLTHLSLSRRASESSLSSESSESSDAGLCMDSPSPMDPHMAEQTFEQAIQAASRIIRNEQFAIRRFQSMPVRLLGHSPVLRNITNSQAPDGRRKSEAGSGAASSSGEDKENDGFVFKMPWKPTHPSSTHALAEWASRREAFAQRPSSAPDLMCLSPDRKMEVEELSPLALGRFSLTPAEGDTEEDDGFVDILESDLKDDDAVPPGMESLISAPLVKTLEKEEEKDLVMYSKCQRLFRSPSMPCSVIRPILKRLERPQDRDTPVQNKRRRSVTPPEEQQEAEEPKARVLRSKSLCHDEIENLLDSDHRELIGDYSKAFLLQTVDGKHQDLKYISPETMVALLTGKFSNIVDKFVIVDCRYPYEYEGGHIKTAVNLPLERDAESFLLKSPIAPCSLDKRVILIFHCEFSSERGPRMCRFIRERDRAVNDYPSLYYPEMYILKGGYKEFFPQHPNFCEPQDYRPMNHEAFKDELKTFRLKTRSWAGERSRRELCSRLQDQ
Summary of the method: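 K562 cells treated 24 h with inhibitor or DMSO vehicle, lysed, and Western blotted with anti-phospho-Cdk1 (Y15) antibody; total Cdk1 detected as loading control.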

[11] = molecular target: T5, M-phase inducer phosphatase 2 (Homo sapiens, UniProt P30305); test: Competitive inhibition of recombinant phosphatase activity of Cdc25B catalytic domain expressed in Escherichia coli BL21(DE3) using OMFP as substrate by Lineweaver-Burk plot analysis
T5 sequence (P30305 whole entry): T4 sequence (whole entry)

[12] = molecular target: T5, M-phase inducer phosphatase 2; test: (§5) Inhibition of recombinant phosphatase activity of Cdc25B catalytic domain expressed in Escherichia coli BL21(DE3) using OMFP as substrate by spectrofluorimetric analysis
[13] = molecular target: T4, M-phase inducer phosphatase 2 (Homo sapiens); test: as §5
[14] = test system: MCF7; test: Growth inhibition against human MCF7 cells expressing Cdc25A-C assessed as cell viability at 400 uM after 72 hrs by MTS assay; format: functional, cell-based; summary of the method: as §3
[15] = test system: MCF7; test: Cell cycle arrest in human MCF7 cells assessed as accumulation at G2/M phase at 400 uM after 48 hrs by propidium iodide staining-based flow cytometry (reference value: 21 +/- 0.04%); format: functional
[16] = test system: MCF7; test: Cell cycle arrest in human MCF7 cells assessed as accumulation at G2/M phase at 400 uM after 24 hrs by propidium iodide staining-based flow cytometry (reference value: 9.4 +/- 0.04%); format: functional
[17] = test system: PC-3; test: Growth inhibition against human PC3 cells expressing Cdc25A-C assessed as cell viability at 400 uM after 72 hrs by MTS assay; format: functional, cell-based; summary of the method: as §3
[18] = molecular target: T4, M-phase inducer phosphatase 2 (Homo sapiens); test: (§6) Inhibition of recombinant phosphatase activity of Cdc25B catalytic domain expressed in Escherichia coli BL21(DE3) using OMFP as substrate at 100 uM after 15 mins by fluorimetric assay
[19] = test system: MCF7; test: Cell cycle arrest in human MCF7 cells assessed as accumulation at G1 phase at 20 uM after 24 hrs by propidium iodide staining-based flow cytometry (reference value: 81.3 +/- 0.01%); format: functional
[20] = test system: K562; test: Increase of ROS level in human K562 cells expressing Cdc25A-C using H2DCFDA at 20 uM after 30 mins by flow cytometry; format: functional, cell-based
[21] = test system: MCF7; test: Cell cycle arrest in human MCF7 cells assessed as accumulation at S phase at 20 uM after 24 hrs by propidium iodide staining-based flow cytometry (reference value: 9.35%); format: functional
[22] = test system: PC-3; test: Growth inhibition against human PC3 cells expressing Cdc25A-C assessed as cell viability at 20 uM after 72 hrs by MTS assay; format: functional, cell-based; summary of the method: as §3
[23] = molecular target: T4, M-phase inducer phosphatase 2 (Homo sapiens); details: K562, 20 uM
[24] = molecular target: T4, M-phase inducer phosphatase 2 (Homo sapiens); details: 400 uM
[25] = test system: MCF7; test: Cell cycle arrest in human MCF7 cells assessed as accumulation at S phase at 20 uM after 48 hrs by propidium iodide staining-based flow cytometry (reference value: 14.5 +/- 0.01%); format: functional
[26] = test system: PC-3; test: Increase of ROS level in human PC3 cells expressing Cdc25A-C using H2DCFDA at 20 uM after 30 mins by flow cytometry in presence of DTT; format: functional, cell-based
[27] = test system: PC-3; test: Increase of ROS level in human PC3 cells expressing Cdc25A-C using H2DCFDA at 20 uM after 30 mins by flow cytometry; format: functional, cell-based
[28] = test system: MCF7; test: Cell cycle arrest in human MCF7 cells assessed as accumulation at G2/M phase at 20 uM after 48 hrs by propidium iodide staining-based flow cytometry (reference value: 21 +/- 0.04%); format: functional
[29] = test system: K562; test: Growth inhibition against human K562 cells expressing Cdc25A-C assessed as cell viability at 20 uM after 72 hrs by MTS assay; format: functional, cell-based; summary of the method: as §3
[30] = molecular target: T4, M-phase inducer phosphatase 2 (Homo sapiens); test: Reversible inhibition of recombinant phosphatase activity of Cdc25B catalytic domain expressed in Escherichia coli BL21(DE3) assessed as residual activity of enzyme measured after 10 fold dilution at 100 uM preincubated for 20 mins
Summary of the method: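 Cdc25B (0.5 μg) preincubated 20 min at room temperature with 100 μM inhibitor or DMSO vehicle, then diluted 10-fold. Residual phosphatase activity was read after adding OMFP substrate and expressed as percent of the untreated control. Mean ± SD of three determinations.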

[31] = test system: MCF7; test: Cell cycle arrest in human MCF7 cells assessed as accumulation at G1 phase at 20 uM after 48 hrs by propidium iodide staining-based flow cytometry (reference value: 64.5 +/- 0.02%); format: functional
[32] = test system: K562; test: Increase of ROS level in human K562 cells expressing Cdc25A-C using H2DCFDA at 20 uM after 30 mins by flow cytometry in presence of DTT; format: functional, cell-based
[33] = test system: MCF7; test: Growth inhibition against human MCF7 cells expressing Cdc25A-C assessed as cell viability at 20 uM after 72 hrs by MTS assay; format: functional, cell-based; summary of the method: as §3
[34] = test system: MCF7; test: Cell cycle arrest in human MCF7 cells assessed as accumulation at G2/M phase at 20 uM after 24 hrs by propidium iodide staining-based flow cytometry (reference value: 9.4 +/- 0.04%); format: functional
[35] = molecular target: M-phase inducer phosphatase 3 (Homo sapiens) (UniProt P30307); test: as §1; remark: listed apart in the source
[36] = molecular target: M-phase inducer phosphatase 1 (Homo sapiens) (UniProt P30304); test: as §4; remark: listed apart in the source
[37] = molecular target: M-phase inducer phosphatase 2 (Homo sapiens) (UniProt P30305); test: as §6; remark: listed apart in the source
[38] = molecular target: T4, M-phase inducer phosphatase 2 (Homo sapiens); test: Reversible inhibition of recombinant phosphatase activity of Cdc25B catalytic domain expressed in Escherichia coli BL21(DE3) assessed as residual activity of enzyme measured after 10 fold dilution at 100 uM preincubated for 20 mins

inhibition [3]	inhibition [8]	inhibition [10]	inhibition [13]	inhibition [18]	Molecule	Activity [1]	Activity [2]	growth inhibition (GI) [5]	Activity [6]	Activity [7]	growth inhibition (GI) [14]	Activity [15]	Activity [16]	growth inhibition (GI) [17]	other results
35%	41%	Active	Dose-dependent effect	53%	O=S(=O)(O)c1ccc(-c2nnc(-c3ccccn3)nc2-c2ccc(S(=O)(=O)O)o2)o1	95.4%	11.3%	Active	78.7%	1.8%	Active	2.9%	10%	Active	IC50 [4]: 110 µM; Ki [9]: 139 µM; Ki [11]: 159 µM; IC50 [12]: 173 µM
					VANADATE										inhibition [35]: 90%; inhibition [36]: 77%; inhibition [37]: 91%
55%	46%	Active	Dose-dependent effect	41%	COc1ccc(Cc2ccc3nc(O)cc(C)c3c2)cc1S(=O)(=O)O	93.5%	3.3%	Active	91.1%	3.2%	Active	3.3%	5.6%	Active	inhibition [38]: Active

Molecule	inhibition [3]	inhibition [8]	inhibition [10]	inhibition [13]	inhibition [18]	Activity [1]	Activity [2]	growth inhibition (GI) [5]	Activity [6]	Activity [7]	growth inhibition (GI) [14]	Activity [15]	Activity [16]	growth inhibition (GI) [17]	other results
O=C(O)CCc1c2ccc(=O)c(O)c-2oc2c(O)c(O)ccc12	99%	100%		Dose-dependent effect	99%										Activity [19]: 68.8%; Activity [20]: Active; Activity [21]: 13.1%; growth inhibition (GI) [22]: Active; inhibition [23]: Active; inhibition [24]: Active; Activity [25]: 2.6%; Activity [26]: inactive; Activity [27]: Active; Activity [28]: 4.6%; growth inhibition (GI) [29]: Active; inhibition [30]: Active; Activity [31]: 92.8%; Activity [32]: inactive; growth inhibition (GI) [33]: Active; Activity [34]: 18.1%
